Data set [1] addresses T1, Orexin/Hypocretin receptor type 1 (Homo sapiens) (UniProt O43613).
T1 sequence (whole entry): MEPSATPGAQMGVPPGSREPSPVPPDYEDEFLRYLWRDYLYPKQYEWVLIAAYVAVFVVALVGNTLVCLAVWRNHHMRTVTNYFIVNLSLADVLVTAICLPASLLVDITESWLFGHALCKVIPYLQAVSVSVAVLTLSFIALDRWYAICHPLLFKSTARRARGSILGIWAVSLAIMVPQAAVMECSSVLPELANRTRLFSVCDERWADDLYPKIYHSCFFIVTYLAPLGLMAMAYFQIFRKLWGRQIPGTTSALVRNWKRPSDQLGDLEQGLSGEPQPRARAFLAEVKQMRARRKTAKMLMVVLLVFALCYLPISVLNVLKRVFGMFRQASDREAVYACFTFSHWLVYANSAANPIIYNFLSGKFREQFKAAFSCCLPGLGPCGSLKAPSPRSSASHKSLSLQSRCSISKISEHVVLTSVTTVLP
Put plainly: Antagonist activity against human OX1 receptor expressed in CHO cells assessed as reduction in [Ala6,12]orexin-A-induced intracellular Ca2+ mobilization incubated for 30 mins by Fluo-4 AM dye based fluorescence assay. The format is functional, cell-based. The procedure, abridged: (§1)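 Cells seeded 2.4 × 10⁴/well, cultured 18 h. Loaded with Fluo-4 AM (0.5 µM final) in HBSS, 20 mM HEPES, 0.1% BSA, 2.5 mM probenecid, 0.2 mg/mL amaranth, pH 7.4, 37 °C 1 h. Washed, then antagonist for 30 min at room temperature. Peak minus basal fluorescence normalized to the [Ala6,12]orexin-A maximum. Kb = IC50/(1+[L]/EC50). At least three independent runs in duplicate.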

In data set [2] the target is T2, Orexin receptor type 2 (Homo sapiens) (UniProt O43614).
T2 sequence (whole entry): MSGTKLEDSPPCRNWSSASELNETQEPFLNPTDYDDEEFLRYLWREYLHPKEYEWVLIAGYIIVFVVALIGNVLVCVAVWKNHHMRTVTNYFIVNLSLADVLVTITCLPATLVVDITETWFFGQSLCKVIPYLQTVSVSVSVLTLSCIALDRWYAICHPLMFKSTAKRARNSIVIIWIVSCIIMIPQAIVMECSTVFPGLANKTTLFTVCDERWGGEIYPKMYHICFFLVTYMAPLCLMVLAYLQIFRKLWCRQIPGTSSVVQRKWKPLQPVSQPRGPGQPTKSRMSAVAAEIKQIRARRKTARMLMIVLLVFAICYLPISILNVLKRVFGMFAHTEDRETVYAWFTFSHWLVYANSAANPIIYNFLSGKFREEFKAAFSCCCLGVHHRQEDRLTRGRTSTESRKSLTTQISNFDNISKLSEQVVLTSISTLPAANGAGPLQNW
Put plainly: Antagonist activity against human OX2 receptor expressed in CHO cells assessed as reduction in [Ala6,12]orexin-A-induced intracellular Ca2+ mobilization incubated for 30 mins by Fluo-4 AM dye based fluorescence assay. The class given is functional, cell-based. The procedure, abridged: as §1

Data set [3] is described as follows: Drug metabolism in human liver microsomes at 5 uM after 15 mins. The format is ADME. The settings on record: read-out: Drug metabolism. The procedure, abridged: (§2)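 Liver microsomes at 1 mg protein/mL with 5 µM compound, incubated 15 min. Value reported as percentage of compound metabolized.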
The next data set concerns Rattus norvegicus. Put plainly: Toxicity in Wistar rat assessed as effect on rotarod performance at 10 mg/kg, ip administered 30 mins prior to the test by rotarod test. The format is organism-based. Set-up: dose 10 mg/kg, route intraperitoneal. As to conditions: in vivo, 0.5 h.
Data set [4] can be described thus: Volume of distribution in Sprague-Dawley rat at 2 mg/kg, iv. Set-up: dose 2 mg/kg, route intravenous. As to conditions: in vivo. The format is ADME, organism-based. The procedure, abridged:
(§3)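 Fasted male Sprague–Dawley rats (n = 3) given 2 mg/kg iv. Vd and CL taken from the iv profile. T1/2 calculated as ln2·Vd/CL.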

Data set [5] can be described thus: Clearance in Sprague-Dawley rat at 2 mg/kg, iv. The format is ADME, organism-based. Set-up: dose 2 mg/kg, route intravenous. As to conditions: in vivo. The procedure, abridged:
as §3

Data set [6] is described as follows: Half life in Sprague-Dawley rat at 2 mg/kg, iv. The class given is ADME, organism-based. Also on record: dose 2 mg/kg, route intravenous. The settings on record: in vivo. The procedure, abridged: as §3
A short description of data set [7]: Tmax in Sprague-Dawley rat at 30 mg/kg, po. Set-up: dose 30 mg/kg, route oral. The settings on record: in vivo. The class given is ADME, organism-based.
Data set [8] in a line: Oral bioavailability in Sprague-Dawley rat at 30 mg/kg. The class given is ADME, organism-based. The settings on record: in vivo.
A short description of data set [9]: Ratio of drug level in brain to plasma in Sprague-Dawley rat at 30 mg/kg, ip. The format is ADME, organism-based. Set-up: dose 30 mg/kg, route intraperitoneal. The settings on record: read-out: BPR. The procedure, abridged:
(§4)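 Male rats dosed ip at 30 mg/kg. Drug concentrations measured in brain, CSF and plasma, and reported as brain/plasma and CSF/plasma ratios.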

A short description of data set [10]: Ratio of drug level in CSF to plasma in Sprague-Dawley rat at 30 mg/kg, ip. The class given is ADME, organism-based. Set-up: dose 30 mg/kg, route intraperitoneal. The procedure, abridged: as §4
The nature of data set [11]: Drug metabolism in rat liver microsomes at 5 uM after 15 mins. The format is ADME. As to conditions: read-out: Drug metabolism. The procedure, abridged: as §2
Data set [12] in a line: Volume of distribution in dog at 0.5 mg/kg, iv. The class given is ADME, organism-based, Canis lupus familiaris. Also on record: dose 0.5 mg/kg, route intravenous. As to conditions: in vivo. The procedure, abridged: (§5)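 Male dogs given 0.5 mg/kg iv (n = 3). Vd and CL derived from the iv profile. T1/2 = ln2·Vd/CL.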
The nature of data set [13]: Clearance in dog at 0.5 mg/kg, iv. The class given is ADME, organism-based, Canis lupus familiaris. Also on record: dose 0.5 mg/kg, route intravenous. The settings on record: in vivo. The procedure, abridged: as §5
A short description of data set [14]: Half life in dog at 0.5 mg/kg, iv. The format is ADME, organism-based, Canis lupus familiaris. Also on record: dose 0.5 mg/kg, route intravenous. As to conditions: in vivo. The procedure, abridged: as §5
The nature of data set [15]: Tmax in dog at 3 mg/kg, po. The format is ADME, organism-based, Canis lupus familiaris. Set-up: dose 3 mg/kg, route oral. The settings on record: in vivo. The procedure, abridged: (§6)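 Fasted male rats dosed orally at 10 mg/kg, and male dogs at 3 mg/kg (n = 3). Tmax read from the oral profile. F calculated against the iv arm (rat 2 mg/kg, dog 0.5 mg/kg).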
Data set [16] is described as follows: Oral bioavailability in dog at 3 mg/kg. The format is ADME, organism-based, Canis lupus familiaris. As to conditions: in vivo. The procedure, abridged:
as §6

The nature of data set [17]: Drug metabolism in dog liver microsomes at 5 uM after 15 mins. The format is ADME, Canis lupus familiaris. As to conditions: read-out: Drug metabolism. The procedure, abridged:
as §2

Data set [18] can be described thus: Half life in human. The format is ADME, organism-based. The settings on record: in vivo.

For the molecule `CCN(CCn1ccc(-c2cccc(C(F)(F)F)n2)n1)C(=O)c1cc(C)ccc1-n1nccn1`, the antagonist dissociation constant (Kb) in [1] was 3.19 nM; in data set [2] it was 3.92 nM.
Regarding `CCN(CCn1ccc(-c2ccc(C(F)(F)F)cn2)n1)C(=O)c1cc(C)ccc1-n1nccn1`, the Kb in data set [1] was 48.6 nM; in [2], 902 nM.
Turning to `CCN(CCn1ccc(-c2ccc(F)cn2)n1)C(=O)c1cc(OC)ccc1-n1nccn1`, the Kb in [1] amounted to 119 nM; in data set [2], 638 nM.
The corresponding values for `CCN(CCc1cc(-c2ccc(F)cn2)no1)C(=O)c1cc(C)ccc1-n1nccn1` are 45.5 nM and 32.2 nM.
For `Cc1ccc(-n2nccn2)c(C(=O)NCCn2ccc(-c3ccc(F)cn3)n2)c1`, the Kb was 152 nM in data set [1] and 376 nM in data set [2].
The corresponding values for `CCN(CCn1ccc(-c2ccc(F)cc2)n1)C(=O)c1cc(C)ccc1-n1nccn1` are 0.32 nM and 1.25 nM.
For the molecule `CCN(CCn1ccc(-c2ccc(F)cn2)n1)C(=O)c1cc(F)ccc1-n1nccn1`, the figures for the Kb in data set [1] and in data set [2] were 6.67 nM and 11.4 nM, respectively. Besides, the metabolised at 0.25 h, 5 µM in data set [3] is 35.3%.
With `Cc1ccc(-c2nc3ccc(C)cn3c2CC(=O)N(C)C)cc1` [ZOLPIDEM], the Activity result in the data set on Rattus norvegicus is given as “Toxic”.
`CCN(CCn1ccc(-c2ccc(F)cn2)n1)C(=O)c1cc(C)ccc1-c1ncccn1`: the antagonist equilibrium constant (Kb) in data set [1] came to 2.52 nM; in [2], 4.01 nM. Besides, the metabolised at 0.25 h, 5 µM in [3] came out at 19.7%; in data set [11] it was 97.3%; in [17], 10.1%. The values for the Vd in [4] and in data set [12] were 1.79 L/kg and 1.29 L/kg, respectively. Moreover, the values for the clearance in data set [5] and in data set [13] were 65.2 mL/min/kg and 13.1 mL/min/kg, respectively. Besides, the figures for the half-life in data set [6] and in data set [14] were 19.1 min and 67.8 min, respectively. The time of peak concentration (Tmax) came out at 40 min in data set [7] and 30 min in [15]. In addition, the figures for the bioavailability in [8] and in [16] were 4.62% and 100%, respectively. The values for the Kp in [9] and in data set [10] were 0.13 and 0.03, respectively.
Turning to `CCN(CCc1noc(-c2ccc(F)cn2)n1)C(=O)c1cc(C)ccc1-n1nccn1`, the Kb in data set [1] amounted to 8.09 nM; in data set [2] it was 23 nM.
In data set [18], `Cc1ccc(-n2nccn2)c(C(=O)N2CCN(c3nc4cc(Cl)ccc4o3)CC[C@H]2C)c1` [SUVOREXANT] gave a half-life of 540 min.
`CCN(CCn1cc(-c2ccc(F)cn2)cn1)C(=O)c1cc(C)ccc1-n1nccn1`: the antagonist equilibrium constant (Kb) in data set [1] came to 3.81 nM; in [2] it was 7.22 nM.
The corresponding values for `Cc1ccc(-n2nccn2)c(C(=O)N(CCn2ccc(-c3ccc(F)cn3)n2)C(C)C)c1` are 38.5 nM and 37.9 nM.
The corresponding values for `CCN(CCn1ccc(-c2cccc(C)n2)n1)C(=O)c1cc(C)ccc1-n1nccn1` are 0.41 nM and 1.96 nM.
Molecule `Cc1nc(C(=O)N2CCCC[C@H]2CNC(=O)c2cccc3occc23)c(-c2ccc(F)cc2)s1` [SB-649868] gave a half-life in [18] of 204 min.
`Cc1ccc(-n2nccn2)c(C(=O)N(C)CCn2ccc(-c3ccc(F)cn3)n2)c1`: the Kb came out at 2.27 nM in data set [1] and 8.58 nM in data set [2].
`CCN(CCc1cc(-c2ccc(F)cn2)on1)C(=O)c1cc(C)ccc1-n1nccn1`: the Kb in data set [1] was found to be 15.2 nM; in data set [2] it was 19.8 nM.
For `CCN(CCn1ccc(-c2ccc(F)cn2)n1)C(=O)c1cc(C)ccc1-n1nccn1`, the Kb in [1] was 0.43 nM; in [2], 0.89 nM. In [3], the metabolised at 0.25 h, 5 µM stood at 35%.
As to `CCN(CCn1ccc(-c2cc(C(F)(F)F)ccn2)n1)C(=O)c1cc(C)ccc1-n1nccn1`, the values for the Kb in [1] and in data set [2] were 28 nM and 66.4 nM, respectively.
Regarding `CCN(CCn1ccc(-c2ccc(F)cn2)n1)C(=O)c1cc(Cl)ccc1-n1nccn1`, the Kb worked out at 1.48 nM in [1] and 2.82 nM in data set [2]. The metabolised at 0.25 h, 5 µM in data set [3] amounted to 46.9%.
